A3G deaminase: APOBEC3G (human) deaminase inhibition; Q9HC16; recombinant A3G, ssDNA deamination FAM/TAMRA fluorescence; inhibition, % at 20 µM; actives 0.28% (n = 330,000);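 active = inhibition of at least 40% at 20 µM, with no more than 30% in the related APOBEC3A deaminase screen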;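 also: plate controls were DMSO wells with A3G for no effect and wells lacking A3G enzyme for full effect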
UCH37 DUB inh: inhibitors of human deubiquitinating enzyme UCH37. Q9Y5K5. purified proteasome/UCH37, Ub-AMC cleavage fluorescence. inhibition, % (no concentration beside the values). actives 0.33% (n = 330,000). AID 588478;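 active = mean inhibition over replicate wells above about 20%, limit read from the data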;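 also: 0% = compound-free wells with enzyme and 100% = wells lacking proteasome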
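Reagent: Ub-AMC substrate; assay system: Proteasome-associated human UCH37 deubiquitinase; controls: no-proteasome and no-compound wells; read-out: % inhibition of Ub-AMC cleavage fluorescence; timing: 30 min preincubation with enzyme, 25 min cleavage at room temperature; signal: AMC fluorescence from Ub-AMC cleavage, excitation 355 nm, emission 460 nm; buffer or medium: Tris-HCl pH 7.4 plus ovalbumin, ATP-MgCl2, DTT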
Arr AP2 block: inhibitors of human beta-arrestin and AP2 interaction. FITC-arrestin peptide / GST-AP2 beads, flow cytometry; AP2 beta2 appendage carries R879A mutation. inhibition, % at 10 µM. actives 0.31% (n = 340,000). AID 504490;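 active = inhibition above a set limit, near 3 SD of compounds lacking own fluorescence, cut at about 54% in these data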;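 also: plate controls were DMSO wells for no effect and 5 µM unlabelled arrestin peptide for full effect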
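Assay system: GST-AP2 R879A bound to glutathione beads, E. coli-expressed; Medium: PBS with 0.05% Tween 20 and 0.1% BSA; Also added: fluorescein-tagged arrestin peptide at 50 nM final; Timing: 12 min plus 1 h, RT; Measured by: flow cytometry, FL1 (488/535 nm); Evaluation: percent drop in bead-associated FITC signal.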
AHR act: activates the human aryl hydrocarbon receptor. AID 2796. activation, % at 5 µM. AHR-responsive luciferase reporter cells, luminescence. P35869. actives 2.5% (n = 320,000); in the data active = activation above about 47%;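 also: 0% = vehicle wells and 100% = reference agonist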
Target sequence (P35869 whole entry, looked up): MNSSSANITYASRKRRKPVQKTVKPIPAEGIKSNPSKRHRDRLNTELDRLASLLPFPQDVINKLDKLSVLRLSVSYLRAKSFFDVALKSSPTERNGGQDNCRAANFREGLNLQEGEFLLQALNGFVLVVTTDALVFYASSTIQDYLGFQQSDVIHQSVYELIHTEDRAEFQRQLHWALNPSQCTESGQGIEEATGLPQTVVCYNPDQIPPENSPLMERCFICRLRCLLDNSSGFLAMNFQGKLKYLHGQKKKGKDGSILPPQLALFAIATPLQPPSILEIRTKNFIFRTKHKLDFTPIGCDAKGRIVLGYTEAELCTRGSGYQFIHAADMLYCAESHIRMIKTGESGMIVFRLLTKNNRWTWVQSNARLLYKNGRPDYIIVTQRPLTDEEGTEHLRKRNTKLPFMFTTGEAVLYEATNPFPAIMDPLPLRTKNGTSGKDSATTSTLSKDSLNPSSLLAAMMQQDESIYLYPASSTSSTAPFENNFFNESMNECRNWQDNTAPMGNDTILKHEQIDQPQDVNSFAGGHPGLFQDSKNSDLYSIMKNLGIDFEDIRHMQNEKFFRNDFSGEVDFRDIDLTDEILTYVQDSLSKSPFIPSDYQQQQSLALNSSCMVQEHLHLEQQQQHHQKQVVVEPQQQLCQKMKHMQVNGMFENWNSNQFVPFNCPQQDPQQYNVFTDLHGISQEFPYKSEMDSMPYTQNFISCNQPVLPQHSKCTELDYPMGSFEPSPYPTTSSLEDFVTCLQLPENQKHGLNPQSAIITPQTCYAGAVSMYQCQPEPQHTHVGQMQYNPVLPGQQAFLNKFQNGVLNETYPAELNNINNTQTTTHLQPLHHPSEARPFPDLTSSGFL
A3A deaminase: blocks human APOBEC3A ssDNA deamination | AID 493011 | inhibition, % at 20 µM | actives 0.41% (n = 330,000) | recombinant A3A, FAM/TAMRA ssDNA deamination fluorescence;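 active = at least 40% inhibition at 20 µM here, with at most 30% in a related deaminase screen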;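 also: plate controls were A3A with DMSO for no effect and wells lacking A3A enzyme for full effect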
PolyA inh: blocks polyadenylation in yeast reporter cells. actives 0.02% (n = 300,000). activity score, % at 12 µM. AID 1875. S. cerevisiae SKY197-pL101 polyadenylation reporter, beta-gal luminescence; efflux-impaired pdr1/pdr3 knockout yeast; score 100 = 6 SD above DMSO;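 active = lowest replicate activity score at least 50, where 100 means six control SD above control mean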;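 also: yeast exposed to compound for 9 h at 30 °C; higher score means more reporter readthrough which indicates perturbed polyadenylation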
Arr-AP2 CP1: inhibitors of human beta-arrestin and AP2 interaction. shares compounds with Arr AP2 block. GST-AP2 beads, FITC arrestin peptide binding, flow cytometry; GST-fused beta2-adaptin appendage, R879A mutant. inhibition, % at 10 µM. actives 2% (n = 1,300);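 active = inhibition above a set limit, roughly 3 SD of non-fluorescent compound noise, cut at about 38% in these data; inactive = inhibition at or below that limit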;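 also: loss of bead fluorescence from 50 nM FITC arrestin peptide bound to appendage; 0% = negative control wells and 100% = excess unlabelled arrestin peptide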
GST GSH counter: GST-GSH bead binding interference, counter-screen; shares compounds with Arr AP2 block; GST-fluorescein binding to GSH beads, fluorescence; inhibition, % at 10 µM; actives 2% (n = 1,300);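 active = inhibition above 50%, about 3 SD of the inhibition seen with non-fluorescent compounds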;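 also: fluorescein maleimide labelled GST captured on 4 micron glutathione beads; higher means more loss of bead fluorescence from quenching or blocked binding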
Starred values were filed as active, the others as inactive. Most compounds without a hit are left out; they make up all but 3.4% or so of the library.

What do the screens show for `Cc1ccc(CN2C(=O)CCC2C(=O)NCCCN2CCCC(C)C2)cc1` (stereo unspecified)?
A3G deaminase: 3; UCH37 DUB inh: -1; Arr AP2 block: 2; AHR act: 2; A3A deaminase: -12; PolyA inh: 5; Arr-AP2 CP1: -11; GST GSH counter: -9

What do the screens show for `Cc1cc(C)c(NC(=O)CSc2nnc(SCC(=O)Nc3c(C)cc(C)cc3C)n2N)c(C)c1`?
A3G deaminase: -4; UCH37 DUB inh: 4; Arr AP2 block: 91*; AHR act: 1; A3A deaminase: -10; PolyA inh: -1; Arr-AP2 CP1: -8; GST GSH counter: -9

Results for COc1ccc(/C=N/OCC(=O)NCC(C)C)c(OC)c1 ?
A3G deaminase: -2; Arr AP2 block: 2; AHR act: 31; A3A deaminase: 2; PolyA inh: -8

How did Cn1c(N)c(C(=O)COC(=O)c2ccc(OC(F)F)cc2)c(=O)n(C)c1=O do in these assays?
A3G deaminase: -5; UCH37 DUB inh: 1; Arr AP2 block: 16; AHR act: 0; A3A deaminase: -3; Arr-AP2 CP1: 0; GST GSH counter: -1

Results for Cc1cccc(NC(=O)c2cccc(S(=O)(=O)Nc3ccccc3C(=O)O)c2)c1 ?
A3G deaminase: -9; Arr AP2 block: 58*; AHR act: 1; A3A deaminase: 0; PolyA inh: -6; Arr-AP2 CP1: -8; GST GSH counter: -7

How did CN1C(=S)SC(N(O)C(=O)Nc2ccccc2)C1(C)C (stereo unspecified) do in these assays?
A3G deaminase: -3; UCH37 DUB inh: 1; Arr AP2 block: -7; AHR act: 10; A3A deaminase: -3; PolyA inh: 13

Results for CC1CC(C)CN(c2oc(-c3ccccc3Cl)nc2C#N)C1 (stereo unspecified) ?
A3G deaminase: -4; UCH37 DUB inh: -62; Arr AP2 block: 118*; AHR act: 3; A3A deaminase: 0; PolyA inh: 3; Arr-AP2 CP1: 14; GST GSH counter: -1

How did COc1ccc(OC)c(NC(=O)CSc2nnc(CCCO)n2-c2ccccc2)c1 do in these assays?
A3G deaminase: -4; UCH37 DUB inh: 2; Arr AP2 block: 90*; AHR act: 0; A3A deaminase: -1; PolyA inh: 5; Arr-AP2 CP1: -9; GST GSH counter: -1

Results for O=c1c2cnn(-c3ccc(F)cc3)c2ncn1Cc1ccc(F)cc1 ?
A3G deaminase: -4; UCH37 DUB inh: 1; Arr AP2 block: 90*; AHR act: 0; A3A deaminase: -21; PolyA inh: -18; Arr-AP2 CP1: -6; GST GSH counter: -1

What do the screens show for `Cc1cc(C=NNC(=O)c2cccc(N(C)C)c2)c(C)n1-c1cc(C(=O)O)cc(C(=O)O)c1`?
UCH37 DUB inh: 5

What do the screens show for `COCCNC(=O)Cn1nc(-c2ccc(Cl)cc2)c2ccccc2c1=O`?
A3G deaminase: -1; UCH37 DUB inh: 1; Arr AP2 block: 64*; AHR act: 11; A3A deaminase: 3; PolyA inh: 10; Arr-AP2 CP1: -4; GST GSH counter: 3

What do the screens show for `O=c1[nH]c2ccc(NC(=S)Nc3ccccc3Cl)cc2[nH]1`?
A3G deaminase: -7; UCH37 DUB inh: 2; Arr AP2 block: 55*; AHR act: 0; A3A deaminase: -6; PolyA inh: -9; Arr-AP2 CP1: 3; GST GSH counter: -4

What do the screens show for `COc1cc(C=NO)ccc1OCc1ccc(C(=O)O)cc1`?
UCH37 DUB inh: 5

How did ON=C1C2C3CC4C5C3C1C5C1(OCCO1)C42 (stereo unspecified) do in these assays?
UCH37 DUB inh: 5

Results for CC(C)C(=O)OCC(=O)Nc1ccc(N=Nc2ccccc2)cc1 ?
UCH37 DUB inh: 4; Arr AP2 block: 56*; AHR act: 1; PolyA inh: 9; Arr-AP2 CP1: -4; GST GSH counter: -4

What do the screens show for `CCOC(=O)c1c(C)[nH]c(C(=O)NN=Cc2ccccc2O)c1C`?
UCH37 DUB inh: -22

Results for CCOC(=O)NN=C(C)c1ccc(C)o1 ?
UCH37 DUB inh: 0

Results for CC(=NNC(=O)CNC(=O)c1cccnc1)c1ccc(Cl)cc1 ?
UCH37 DUB inh: 0

Results for CN(Cc1ccc(Cl)cc1)C(=O)c1cc(S(=O)(=O)N2CCOCC2)ccc1N1CCCC1 ?
A3G deaminase: -7; UCH37 DUB inh: 4; Arr AP2 block: -9; AHR act: 0; A3A deaminase: -1; PolyA inh: -6; Arr-AP2 CP1: -2; GST GSH counter: -13

How did CNc1ccc(C(=O)OCC(=O)NCc2ccc3c(c2)OCO3)cc1[N+](=O)[O-] do in these assays?
A3G deaminase: -7; UCH37 DUB inh: 3; Arr AP2 block: 96*; AHR act: 0; A3A deaminase: -2; Arr-AP2 CP1: -3; GST GSH counter: 1

What do the screens show for `O=C(NCC1CCCO1)C(=O)NN=Cc1ccc(O)c(Cl)c1` (stereo unspecified)?
UCH37 DUB inh: 18

Results for CCCOc1ccc(C(=O)NN=Cc2c[nH]c3ccc(Br)cc23)cc1 ?
UCH37 DUB inh: -4

How did CCN(CC)C(=S)NC(=O)c1cc(OC)c(OC)c(OC)c1 do in these assays?
A3G deaminase: -5; UCH37 DUB inh: 0; Arr AP2 block: 57*; AHR act: 6; A3A deaminase: -4; PolyA inh: -12; Arr-AP2 CP1: -13; GST GSH counter: -6

How did NC(=NOC(=O)c1ccc([N+](=O)[O-])cc1)c1cccnc1 do in these assays?
UCH37 DUB inh: 5

What do the screens show for `CCC(C)(C)NC(=O)C(c1cccnc1)N(C(=O)c1csnn1)c1ccccc1` (stereo unspecified)?
A3G deaminase: -5; UCH37 DUB inh: 2; Arr AP2 block: 54*; AHR act: -1; A3A deaminase: 1; PolyA inh: 11; Arr-AP2 CP1: 0; GST GSH counter: -8

How did COc1cc(/C=C2/C(=O)N=C(N)N2C)cc(OC)c1OC do in these assays?
A3G deaminase: 1; UCH37 DUB inh: 1; Arr AP2 block: 84*; AHR act: 32; A3A deaminase: 0; PolyA inh: 11; Arr-AP2 CP1: 11; GST GSH counter: 4

Screening data deposited in PubChem by several laboratories.
